Data set [1] relates to A549. Kind of data set: Induction of apoptosis in human A549 cells assessed as cleaved PARP level after 8 hrs by immunoblot analysis. The format is functional, cell-based. In short, it runs like this: (§1)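 A549 cells treated with compound, lysed and immunoblotted for cleaved caspase 8, caspases 3 and 7, and PARP (full-length and cleaved). Caspase 8 was read within 6 h at 1 μM. Representative of at least three independent experiments.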
For orientation: A western blot detects proteins with antibodies after separation by electrophoresis.

Data set [2] deals with A549. Briefly: Induction of endoplasmic reticulum stress in human A549 cells assessed as protein glutathionylation after 8 hrs by immunoblot analysis. The format is functional, cell-based.
In data set [3] the test system is A549. Kind of data set: Induction of endoplasmic reticulum stress in human A549 cells assessed as upregulation of CHOP protein expression by immunoblot analysis. The format is functional, cell-based.
The subject of data set [4] is A549. Kind of data set: Induction of apoptosis in human A549 cells assessed as cleaved caspase 3 level by immunoblot analysis. The format is functional, cell-based. In short, it runs like this: as §1
Data set [5] concerns A549. Kind of data set: Induction of endoplasmic reticulum stress in human A549 cells assessed as upregulation of BiP protein expression by immunoblot analysis. The format is functional, cell-based.
Data set [6] relates to A549. Briefly: Drug metabolism in human A549 cells assessed as nitric oxide release at 10 uM by LC/MS/MS analysis in presence of GSH/GSTP1. To be noted: a549, 10 µM. The format is ADME, cell-based. In short, it runs like this:
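A549 cells were plated in 75 cm2 flasks and grown overnight at 37 °C, then treated with 10 μM compound for varying times up to 1 h. Cells were lysed in 10 mM HCl/acetonitrile, 5-sulfosalicylic acid was added, and the precipitate was spun off at 12000g for 15 min. Supernatant was filtered and metabolites were identified by positive-ion LC/MS/MS (Q-TOF, C18, water/acetonitrile/0.1% formic acid gradient).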

Data set [7] in a line: Prodrug activation assessed as GSH reactivity in aqueous phosphate buffer at pH 7.4 by UV-Visible spectrophotometer analysis. The format is physicochemical. In short, it runs like this: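 UV–vis kinetics at 37 °C in 0.1 M phosphate buffer, pH 7.4, with 50 μM DTPA and 4 mM GSH, with or without 40 nM recombinant GSTP1 or GSTA1. Substrate (typically 10 μM) added after thermal equilibration. Ratios are k with enzyme over k with GSH alone.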

Data set [8] concerns the target T1, MAP kinase p38 (Homo sapiens) (UniProt O15264+Q15759+Q16539+P53778). Kind of data set: Induction of p38 phosphorylation in human A549 cells after 8 hrs by immunoblot analysis. The format is cell-based. Summed up: (§2)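 A549 cells treated with compound and p38 phosphorylation followed by immunoblot from 15 min to 8 h after the start of treatment. At least three independent experiments.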

Data set [9] relates to A549. Kind of data set: Induction of apoptosis in human A549 cells assessed as cleaved PARP level by immunoblot analysis. The format is functional, cell-based. In short, it runs like this: as §1
Data set [10] has as its system A549. Kind of data set: Anticancer activity against human A549 cells xenografted in NCr nu/nu athymic mouse assessed as reduction of tumor growth at 92 umol/kg, iv administered two times a week for 4 weeks. The format is functional, organism-based. In short, it runs like this: (§3)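 A549 cells (RPMI 1640 + 10% FBS, ≤4 passages) harvested at 70–80% confluence, 5 × 10^6 cells in PBS implanted s.c.; at ~3 mm × 3 mm tumors, mice randomized into groups of 12. Tail-vein injection at 92 μmol/kg in 20 μL DMSO, twice weekly for 4 weeks; saline or DMSO controls. Tumors caliper-measured twice weekly, volume = π/2 × L × W². Tumors resected at end, frozen, extracted for metabolite analysis by LC/MS.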
For orientation: In xenograft studies the graft and the host belong to different species.

In data set [11] the target is T2, Glutathione S-transferase A1 (Homo sapiens, UniProt P08263).
T2 sequence (P08263 whole entry): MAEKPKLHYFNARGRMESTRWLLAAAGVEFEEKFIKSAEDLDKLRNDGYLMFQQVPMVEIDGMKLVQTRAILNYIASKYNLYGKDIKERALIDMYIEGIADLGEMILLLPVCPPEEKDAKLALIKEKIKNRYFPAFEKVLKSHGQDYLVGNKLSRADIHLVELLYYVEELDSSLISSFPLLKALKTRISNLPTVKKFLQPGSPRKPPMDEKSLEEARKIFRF
Kind of data set: Ratio of prodrug activation in presence of GSH and recombinant GSTA1 (unknown origin) to prodrug activation in presence of GSH by UV-Visible spectrophotometry. In short, it runs like this:
(§4)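 UV–vis kinetics at 37 °C in 0.1 M phosphate buffer, pH 7.4, with 50 μM DTPA and 4 mM GSH, with or without 40 nM recombinant GSTP1 or GSTA1. Substrate (typically 10 μM) added after thermal equilibration. Absorbance followed at 302 nm; first-order rate from an exponential fit. Ratios are k with enzyme over k with GSH alone.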

In data set [12] the target is Glutathione S-transferase P (Homo sapiens, UniProt P09211). Briefly: Ratio of prodrug activation in presence of GSH and recombinant GSTP1 (unknown origin) to prodrug activation in presence of GSH by UV-Visible spectrophotometry. Summed up: as §4
Chain of Glutathione S-transferase P (P09211 whole entry): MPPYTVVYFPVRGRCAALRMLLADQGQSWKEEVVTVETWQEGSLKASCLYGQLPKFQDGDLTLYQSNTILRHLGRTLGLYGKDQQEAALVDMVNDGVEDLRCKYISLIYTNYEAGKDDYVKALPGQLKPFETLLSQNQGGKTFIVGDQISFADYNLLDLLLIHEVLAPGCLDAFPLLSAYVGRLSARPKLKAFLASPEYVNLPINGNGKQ
Data set [13] has as its target Poly [ADP-ribose] polymerase 1 (Homo sapiens, UniProt P09874). Briefly: Inhibition of PARP-1 (unknown origin) assessed as incorporation of biotinylated poly ADP-ribose onto histone proteins at 0.1 to 1000 nM by colorimetric analysis in presence of GSH and GSTP1. Summed up: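 PARP activity measured with a colorimetric histone biotinylated poly(ADP-ribose) incorporation kit. GSH (4 mM) with or without 40 nM GSTP1 in PBS pH 7.4 was preincubated 10 min at 37 °C. Reaction started by adding prodrug (10 μM substrate) and ran a further 10 min; absorbance read at 450 nm. Inhibitors tested over 0.01 nM–1 μM.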

For data set [14], the system named is Tumour. Kind of data set: Drug uptake in tumor of NCr nu/nu athymic mouse xenografted with human A549 cells at 92 umol/kg, iv administered two times a week for 4 weeks. The format is ADME, organism-based, Neoplasm. To be noted: in vivo, 672 h. Summed up: as §3
The subject of the next data set is Mus musculus. Briefly: Systemic toxicity in NCr nu/nu athymic mouse xenografted with human A549 cells assessed as body weight at 92 umol/kg, iv administered two times a week for 4 weeks (reference value: 25.0 +/-0.78 gms). The format is organism-based. To be noted: in vivo, 672 h.
Data set [15] has as its system A549. Briefly: Anticancer activity against human A549 cells assessed as reduction in number of colonies at 1 uM in presence of 3 nM proteasome inhibitor bortezomib by colony forming assay. The format is functional, cell-based. Summed up:
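A549 colony forming assay after combined treatment with the proteasome inhibitor bortezomib.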

In data set [16] the test system is A549. Briefly: Induction of endoplasmic reticulum stress in human A549 cells assessed as protein glutathionylation measured within 1 hr post-drug treatment by immunoblot analysis. The format is functional, cell-based.
Data set [17] deals with Eukaryotic translation initiation factor 2 subunit 1 (Homo sapiens) (UniProt P05198). Kind of data set: Induction of eIF2-alpha phosphorylation in human A549 cells by immunoblot analysis. The format is cell-based.
Chain of Eukaryotic translation initiation factor 2 subunit 1 (Homo sapiens) (P05198 whole entry): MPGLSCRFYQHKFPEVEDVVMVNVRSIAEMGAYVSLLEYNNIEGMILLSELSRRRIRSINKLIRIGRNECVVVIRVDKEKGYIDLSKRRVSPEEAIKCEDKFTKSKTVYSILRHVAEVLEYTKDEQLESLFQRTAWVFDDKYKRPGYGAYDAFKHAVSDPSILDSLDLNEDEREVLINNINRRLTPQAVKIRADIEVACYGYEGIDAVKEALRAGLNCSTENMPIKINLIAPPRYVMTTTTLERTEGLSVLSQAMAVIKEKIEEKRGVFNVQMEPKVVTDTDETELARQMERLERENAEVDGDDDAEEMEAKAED
The test system of data set [18] is A549. Briefly: Induction of apoptosis in human A549 cells assessed as cleaved caspase 7 level by immunoblot analysis. The format is functional, cell-based. Summed up:
as §1

In another data set the test system is U-937. Kind of data set: Drug metabolism in human U937 cells assessed as nitric oxide release at 5 uM by LC/MS/MS analysis in presence of GSH/GSTP1. Particulars: u-937, 5 µM.
Data set [19] has as its target T1, MAP kinase p38 (Homo sapiens). Kind of data set: Induction of p38 phosphorylation in human A549 cells within 15 mins after drug treatment by immunoblot analysis. The format is cell-based. Summed up:
as §2

Data set [20] has as its system A549. Kind of data set: Induction of apoptosis in human A549 cells assessed as cleaved caspase 8 level at 1 uM within 6 hrs after drug treatment by immunoblot analysis. The format is functional, cell-based. In short, it runs like this: as §1
In data set [21] the test system is Tumour. Kind of data set: Drug metabolism in tumor of NCr nu/nu athymic mouse xenografted with human A549 cells assessed as metabolite formation at 92 umol/kg, iv administered two times a week for 4 weeks. The format is ADME, organism-based, Neoplasm. Particulars: in vivo, 672 h. Summed up:
as §3

The test system of data set [22] is A549. Kind of data set: Induction of endoplasmic reticulum stress in human A549 cells assessed as upregulation of ATF4 protein expression by immunoblot analysis. The format is functional, cell-based.

Calls of active or inactive are those of the source. No cut-off for these calls is given here.

Chain of Poly [ADP-ribose] polymerase 1 (P09874 whole entry): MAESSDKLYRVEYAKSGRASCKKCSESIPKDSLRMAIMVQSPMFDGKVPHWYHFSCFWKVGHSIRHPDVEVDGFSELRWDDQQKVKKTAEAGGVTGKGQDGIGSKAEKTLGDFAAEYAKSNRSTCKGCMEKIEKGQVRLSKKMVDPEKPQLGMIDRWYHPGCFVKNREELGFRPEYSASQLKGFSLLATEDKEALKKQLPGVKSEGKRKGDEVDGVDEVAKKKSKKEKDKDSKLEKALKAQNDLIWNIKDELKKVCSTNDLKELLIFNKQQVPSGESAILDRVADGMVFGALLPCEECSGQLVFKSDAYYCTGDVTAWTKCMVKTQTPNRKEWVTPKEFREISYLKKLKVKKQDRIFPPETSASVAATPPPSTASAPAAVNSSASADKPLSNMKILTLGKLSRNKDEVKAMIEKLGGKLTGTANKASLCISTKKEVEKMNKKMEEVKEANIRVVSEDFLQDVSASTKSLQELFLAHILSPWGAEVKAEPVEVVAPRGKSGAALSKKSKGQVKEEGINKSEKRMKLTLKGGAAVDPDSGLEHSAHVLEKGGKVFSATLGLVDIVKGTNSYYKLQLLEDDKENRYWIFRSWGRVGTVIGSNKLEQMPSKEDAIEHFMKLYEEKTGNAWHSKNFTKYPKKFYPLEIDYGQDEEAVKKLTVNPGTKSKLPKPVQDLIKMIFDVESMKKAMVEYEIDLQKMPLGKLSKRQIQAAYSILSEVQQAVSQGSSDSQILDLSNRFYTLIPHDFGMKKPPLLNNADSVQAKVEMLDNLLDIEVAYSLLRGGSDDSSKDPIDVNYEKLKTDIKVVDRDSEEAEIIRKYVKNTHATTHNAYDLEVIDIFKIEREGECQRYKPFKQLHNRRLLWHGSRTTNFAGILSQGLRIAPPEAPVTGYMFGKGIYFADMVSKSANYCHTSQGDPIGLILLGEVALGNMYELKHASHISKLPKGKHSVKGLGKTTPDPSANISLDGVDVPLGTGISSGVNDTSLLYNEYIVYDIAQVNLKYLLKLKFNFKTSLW

As to `CN(C)/[N+]([O-])=N\Oc1cc(O/N=[N+](\[O-])N2CCN(C(=O)c3cc(Cc4n[nH]c(=O)c5ccccc45)ccc3F)CC2)c([N+](=O)[O-])cc1[N+](=O)[O-]`, the result (in the data set on A549 [1]; in the data set on A549 [3]; in the data set on A549 [4]; in the data set with A549 [5]; in [8]; with A549 [9]) was Active. In addition, the result (with A549 [16]; in data set [17]; in the data set on A549 [18]; in data set [19]; in the data set with A549 [20]; in the data set on A549 [22]) was Active. The outcome in the data set on A549 [2] was inactive. The Drug metabolism result in the data set on A549 [6], in the data set on U-937 and in the data set with Tumour [21] was “metabolite_detected” in each case. Also, the t1/2 in data set [7] came out at 16 min. Further, the “growth inhibition (GI)” value with A549 [10] is “Active”. In addition, the Ratio in data set [11] is 9.2; in [12] it was 13.3. The inhibition result (in data set [13]; in the data set with A549 [15]) was “Active” in each case. For the same compound, in the data set with Tumour [14], the Drug uptake entry was “Active”. For the same compound, the Activity in the data set on Mus musculus is listed as 25.3 g.

The values above are taken from ChEMBL document CHEMBL3232734, “Nitric oxide (NO) releasing poly ADP-ribose polymerase 1 (PARP-1) inhibitors targeted to glutathione S-transferase P1-overexpressing cancer cells” (J Med Chem, 2014).
